From ChEMBL document CHEMBL3804799, “Synthesis and Biological Evaluation of Novel σ1 Receptor Ligands for Treating Neuropathic Pain: 6-Hydroxypyridazinones” (J Med Chem, 2016)

How the values were obtained:
Mus musculus = test: Toxicity in Kun Ming mouse assessed as impair in motor coordination at 40 to 160 mg/kg, ig measured after 30 to 120 mins by rotarod test; format: organism-based; conditions: in vivo, po
Summary of the method: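 Mice were pre-trained; any that could not stay 300 s on the rod at 10 rpm were excluded. Latency to fall from the rod rotating at 10 rpm was recorded 30, 60, 90 and 120 min after intragastric dosing. 8–10 mice per group.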

Rattus norvegicus [1] = test: Antiallodynic activity in po dosed Sprague-Dawley rat chronic constriction injury-induced neuropathic pain model assessed as inhibition of mechanical allodynia administered as bid on day 15th and 18th post surgery by Von frey test; format: functional
Summary of the method: (§1)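 Sciatic nerve CCI in SD rats (Bennett–Xie) under 5% chloral hydrate: four loose 4-0 silk ligatures on the right sciatic nerve, about 1 cm proximal to the trifurcation. Oral dosing in 0.5% methylcellulose (10 mL/kg), twice daily on days 15–18. Testing followed the first dose on day 15 and the last dose on day 18. Mechanical withdrawal threshold by von Frey up–down method, four samplings averaged. 10 rats/group.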

Rattus norvegicus [2] = test: Effect on mechanical allodynia in sham-operated Sprague-Dawley rat at 20 to 80 mg/kg, po administered as bid on days 15th to 18th; format: ADME, organism-based; conditions: in vivo; summary of the method: as §1
Rattus norvegicus [3] = test: Antiallodynic activity in po dosed Sprague-Dawley rat chronic constriction injury-induced neuropathic pain model assessed as inhibition of thermal hypersensitivity administered as bid on day 15th and 18th post surgery by plantar test; format: functional
Summary of the method: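 CCI or sham SD rats, 10 per group, dosed orally in 0.5% methylcellulose (10 mL/kg) twice daily on days 15–18. Tested after the first dose on day 15 and the last dose on day 18. Plantar test: after 30 min acclimation on a glass floor, radiant heat was applied under the hind paw and withdrawal latency recorded. 30 s cutoff; mean of four samplings.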

[4] = target: 5-hydroxytryptamine receptor 2A (Rattus norvegicus) (UniProt P14842); test: Displacement of [3H]-ketanserin from 5HT2A receptor in rat cerebral cortex at 1 uM after 15 mins by liquid scintillation counting analysis; format: tissue-based
[5] = AUC (0 to infinity) in Sprague-Dawley rat at 5 mg/kg, iv by LC-MS/MS analysis; format: ADME, organism-based; parameters: dose 5 mg/kg, time infinity, route intravenous; conditions: in vivo
Summary of the method: (§2)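 Rats (n = 3/group) dosed via lateral tail vein, 5 mg/kg in 100% saline. Serial tail-vein blood into heparinized tubes at 30 min and 1, 2, 3, 4, 5, 6, 8 and 24 h. Plasma separated by centrifugation, proteins precipitated with acetonitrile, analysed by LC/MS.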

[6] = target: Histamine H3 receptor (Rattus norvegicus) (UniProt Q9QYN8); test: Displacement of [3H]-N-alpha-methylhistamine from H3 receptor in rat cerebral cortex at 1 uM after 30 mins by liquid scintillation counting analysis; format: tissue-based
[7] = Half life in Sprague-Dawley rat at 80 mg/kg, po administered through gavage by LC-MS/MS analysis; format: ADME, organism-based; conditions: in vivo
Summary of the method: (§3)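 SD rats, n = 3/group. Dosing was either 5 mg/kg iv via tail vein in saline or 80 mg/kg by oral gavage as a suspension in 0.5% methylcellulose. Serial tail-vein blood was drawn into heparinized tubes at 0.5, 1, 2, 3, 4, 5, 6, 8 and 24 h. Plasma was separated, proteins precipitated with acetonitrile, and samples analysed by LC/MS.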

[8] = Tmax in Sprague-Dawley rat at 80 mg/kg, po administered through gavage by LC-MS/MS analysis; format: ADME, organism-based; conditions: in vivo; summary of the method: as §3
[9] = AUC (0 to last) in Sprague-Dawley rat at 5 mg/kg, iv by LC-MS/MS analysis; format: ADME, organism-based; parameters: dose 5 mg/kg, route intravenous, time 0 - last; conditions: in vivo; summary of the method: as §2
[10] = target: Mu-type opioid receptor (Homo sapiens) (UniProt P35372); test: Displacement of [3H]-diprenorphine from human mu-opiod receptor expressed in CHO cells at 1 uM after 150 mins by liquid scintillation counting analysis; format: cell-based
[11] = Cmax in Sprague-Dawley rat at 80 mg/kg, po administered through gavage by LC-MS/MS analysis; format: ADME, organism-based; parameters: dose 80 mg/kg, route oral; conditions: in vivo; summary of the method: as §3
[12] = target: Sodium-dependent serotonin transporter (Rattus norvegicus) (UniProt P31652); test: Inhibition of 5HT transporter in rat cerebral cortex assessed as [3H]-paroxetine uptake at 1 uM after 10 mins by liquid scintillation counting analysis; format: tissue-based
[13] = AUC (0 to last) in Sprague-Dawley rat at 80 mg/kg, po administered through gavage by LC-MS/MS analysis; format: ADME, organism-based; parameters: dose 80 mg/kg, time 0 - last, route oral; conditions: in vivo
Summary of the method: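 Oral gavage to rats (n = 3/group), 80 mg/kg as suspension in 0.5% methylcellulose. Blood drawn serially from lateral tail vein into heparinized tubes at 30 min and 1, 2, 3, 4, 5, 6, 8 and 24 h. Plasma obtained by centrifugation, acetonitrile protein precipitation, LC/MS quantification.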

Chain of Mu-type opioid receptor (Homo sapiens) (P35372 whole entry): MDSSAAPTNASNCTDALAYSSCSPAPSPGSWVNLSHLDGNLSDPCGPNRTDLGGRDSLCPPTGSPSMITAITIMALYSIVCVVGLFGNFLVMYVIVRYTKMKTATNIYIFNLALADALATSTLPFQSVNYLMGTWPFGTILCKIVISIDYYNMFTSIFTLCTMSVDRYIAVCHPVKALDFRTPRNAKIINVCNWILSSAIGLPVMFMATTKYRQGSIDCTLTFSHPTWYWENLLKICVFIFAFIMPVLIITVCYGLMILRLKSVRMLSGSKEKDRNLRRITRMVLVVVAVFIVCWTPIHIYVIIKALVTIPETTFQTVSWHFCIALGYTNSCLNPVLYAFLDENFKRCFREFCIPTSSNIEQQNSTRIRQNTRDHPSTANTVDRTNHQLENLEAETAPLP
Chain of Sodium-dependent serotonin transporter (Rattus norvegicus) (P31652 whole entry): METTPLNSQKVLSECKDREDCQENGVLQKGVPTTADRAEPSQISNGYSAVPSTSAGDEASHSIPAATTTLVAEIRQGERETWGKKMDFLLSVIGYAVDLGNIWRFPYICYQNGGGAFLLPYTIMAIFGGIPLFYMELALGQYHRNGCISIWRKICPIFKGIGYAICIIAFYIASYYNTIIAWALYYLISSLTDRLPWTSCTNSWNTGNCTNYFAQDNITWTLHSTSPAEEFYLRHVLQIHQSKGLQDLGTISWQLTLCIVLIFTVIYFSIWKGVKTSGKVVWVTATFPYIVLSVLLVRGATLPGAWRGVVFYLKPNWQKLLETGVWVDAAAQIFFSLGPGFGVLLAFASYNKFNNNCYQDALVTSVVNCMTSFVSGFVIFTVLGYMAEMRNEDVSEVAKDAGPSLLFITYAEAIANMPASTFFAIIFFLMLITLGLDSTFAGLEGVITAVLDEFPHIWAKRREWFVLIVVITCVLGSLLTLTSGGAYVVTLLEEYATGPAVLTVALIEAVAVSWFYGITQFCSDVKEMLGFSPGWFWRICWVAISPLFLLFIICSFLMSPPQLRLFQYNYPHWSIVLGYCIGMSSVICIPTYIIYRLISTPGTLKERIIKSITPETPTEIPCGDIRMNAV
Chain of 5-hydroxytryptamine receptor 2A (Rattus norvegicus) (P14842 whole entry): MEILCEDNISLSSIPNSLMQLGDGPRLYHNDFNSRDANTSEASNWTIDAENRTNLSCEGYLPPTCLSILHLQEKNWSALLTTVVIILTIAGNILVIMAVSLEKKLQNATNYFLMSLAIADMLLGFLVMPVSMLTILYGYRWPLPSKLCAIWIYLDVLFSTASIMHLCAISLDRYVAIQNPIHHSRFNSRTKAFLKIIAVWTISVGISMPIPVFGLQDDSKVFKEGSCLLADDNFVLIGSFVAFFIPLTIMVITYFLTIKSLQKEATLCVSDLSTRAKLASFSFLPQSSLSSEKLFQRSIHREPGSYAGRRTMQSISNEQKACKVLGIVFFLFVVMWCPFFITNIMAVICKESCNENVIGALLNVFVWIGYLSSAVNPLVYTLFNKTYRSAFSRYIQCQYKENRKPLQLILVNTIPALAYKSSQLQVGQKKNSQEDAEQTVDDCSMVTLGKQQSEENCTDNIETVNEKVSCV
Chain of Histamine H3 receptor (Rattus norvegicus) (Q9QYN8 whole entry): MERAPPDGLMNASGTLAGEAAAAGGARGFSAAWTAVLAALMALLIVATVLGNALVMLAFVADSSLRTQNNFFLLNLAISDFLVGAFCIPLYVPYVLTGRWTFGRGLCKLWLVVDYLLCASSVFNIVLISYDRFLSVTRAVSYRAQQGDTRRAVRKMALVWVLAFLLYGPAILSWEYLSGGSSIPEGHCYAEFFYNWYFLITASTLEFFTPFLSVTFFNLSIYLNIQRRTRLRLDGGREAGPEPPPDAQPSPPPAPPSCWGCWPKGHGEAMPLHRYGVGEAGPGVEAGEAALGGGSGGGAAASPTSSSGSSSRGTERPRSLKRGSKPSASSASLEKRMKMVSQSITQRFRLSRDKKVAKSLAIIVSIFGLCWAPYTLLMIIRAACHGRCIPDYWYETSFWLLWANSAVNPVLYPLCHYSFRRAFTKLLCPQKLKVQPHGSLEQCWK

## O=c1ccc(OCCCN2CCCCC2)nn1-c1ccc(Cl)c(Cl)c1
Mus musculus
  Activity: Non-toxic
Rattus norvegicus [1]
  ED50: 40.3 mg/kg
Rattus norvegicus [2]
  Activity: Non-toxic
Rattus norvegicus [3]
  ED50: 16.9 mg/kg
[4]
  inhibition: < 50%
[5]
  AUC(0-inf): 956 ng·h/mL
[6]
  inhibition: < 50%
[7]
  half-life: 2.88 h
[8]
  Tmax: 0.33 h
[9]
  AUC(0-t): 931 ng·h/mL
[10]
  inhibition: < 50%
[11]
  Cmax: 2920 ng/mL
[12]
  inhibition: < 50%
[13]
  AUC(0-t): 11700 ng·h/mL
